Test results as given in the EternaBench riboswitch data.

Tested on: MS2 coat protein
Experiment: apparent Kd, MS2 coat protein; higher = weaker binding; RNA-MaP array; FMN 200 µM where present
Method in brief: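 Green signal from SNAP-549-labelled MS2 coat protein was normalised to red-channel RNA signal and to the median Fmax of control clusters. The protein was titrated from 0.7 or 1.5 nM, doubling to 3 µM, without and then with constant ligand, over designs transcribed by stalled E. coli RNA polymerase on Illumina sequencing-chip clusters, in 100 mM Tris-HCl pH 7.5, 80 mM KCl, 4 mM MgCl2, BSA, DTT, yeast tRNA and Tween-20. The apparent Kd is the median of filtered per-cluster binding-curve fits.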

[1] = designed as: ON switch for flavin mononucleotide, no ligand
[2] = ligand present: flavin mononucleotide, designed as: ON switch for flavin mononucleotide
[3] = designed as: OFF switch for flavin mononucleotide, no ligand
[4] = ligand present: flavin mononucleotide, designed as: OFF switch for flavin mononucleotide

Row | Sequence | apparent Kd [1] [nM] | apparent Kd [2] [nM] | apparent Kd [3] [nM] | apparent Kd [4] [nM]
1 | UGGUACUAGGGAGGAUAUGGGAAGGUACAUGAGGAUCACCCAUGUUUAAGAAUGCCGAGAGGCAACUAGAAGGCCCUAGUACCU | 204 | 13.6 | – | –
2 | CAGUACUGAGGAUAUACAUGAGGAUCACCCAUGUGUUCCUUGUAGGAUAUGCGCAAAAGUAGAAGGCAGAAGGACAUGUGCCUA | – | – | 7.48 | 6.45
3 | UUGUUACAUGAGGAUCACCCAUGUGAGGAUAUGGUUCGGUACUGUCAUGUCGCGUACUCCAGAAGGCACAUGUU | – | – | 97.1 | 303
4 | CACAGGGAUUCAGGAUAUAUUAGCCGAGGCCGCGUAGAAGGGAAAUCCUGACAUGAGGAUCACCCAUGUUGACCCGCCUUCCAU | 52.8 | 62.5 | – | –
5 | AAAGUAAACGAAGGAUAUGGUUACAUGAGGAUCACCCAUGUAAUGGUUGUGAUAUUGAUUAAGUUCCAGAAGGUCGUAUACAUA | – | – | 199 | 371
6 | AAUAUAAAGCAGAAGGCCUUAUUACAUGAGGAUCACCCAUGUAAUCGUGGGAGGAUAUGCAUGAUACAAGUACGUUUGGUAGGA | 8.76 | 5.22 | – | –
7 | CCCGCGAUGUCAGGAUAUAGUCGGAGGUGCAGACUAGAAGGGACAUGAGGAUCACCCAUGUGCGUGAACAUUUGAAACCCGGGU | – | – | 40.4 | 153
8 | AUUUUUAAGGUAGGAUAUAGUAUAAUGAUUUAAUUAGAAGGAUCUCACAUGAGGAUCACCCAUGUAAUAGGAUUACCCAUGUAU | – | – | 27.8 | 22.7
9 | UACUAUAAGGAGGAUAUCGUAUCGGAGACGAUACGAGAAGGCUUAACAUGAGGAUCACCCAUGUUCUUCAAUAU | – | – | 15.3 | 18.3
10 | ACGCCCUGAGGAUAUCUUAUCCCGUACAUGAGGAUCACCCAUGUUUUCCUCCGGGCUCCGAGAGAAGGCAGGCCCA | – | – | 42.2 | 75.9
11 | AGUACAUCAGGAUAUACAUGAAAGAUCAUCAUGACCUUUCUACAUGAGGAUCACCCAUGUAGAAGGGAUGUACA | – | – | 20.2 | 38
12 | UCAUACAUGAGGAUCACCCAUGACAUGAGGAUCACCCAUGUGCAGGAUAUACGUGAUAUAAUAUAGUAGAAGGGCAGACUAUAU | – | – | 51.9 | 57.6
13 | CUUUUGUGAGGAUAUCAGGUGUGCUAGCGUACUGGUACAUCUGAGAAGGCACAUGAGGAUCACCCAUGUUCCUU | – | – | 13.4 | 29.2
14 | CCUUUGUCAGGAUAUCGAAAAGGGAGGCCAAAAGCCUCCGGUGAGAAGGGACAUGAGGAUCACCCAUGUGAAAA | – | – | 46.4 | 159
15 | GCGUAUUAGGUGUAGCUAGUCAUUCAAGAAGGGUGGAGAACAUGAGGAUCACCCAUGUAGUUUAUACAGGAUAUUGAUAUACGC | 489 | 101 | – | –
16 | AGAAAGUCAGGAUAUCGAAGGUAGUGGAGAGGAGUGUGGUACGAGAAGGGACAUGAGGAUCACCCAUGUAGGAG | – | – | 34.1 | 31.4
17 | UUCCUCGUUGUGAGGAUAUCGUCCGGGUUUUGUUACGAGAAGGCACAUGAGGAUCACCCAUGUUACUUGAUGUU | – | – | 19 | 64
18 | AUUAUUAUAUUAUACAUGAGGAUCACCCAUGUUAUAAGUCAUGAGGAUAUGGUUUUGUAGAUUUUCCAGAAGGCAUUUAACUUA | 13.3 | 7.8 | – | –
19 | UAAUAUUUAUGAUAUUAUUACAGUAGAAGGCUAUACAUGUGGAUACAUGAGGAUCACCCAUGUAUAGAGGAUAUAUACAUAUAU | – | – | 964 | 351

Row | Sequence | apparent Kd [1] [nM] | apparent Kd [2] [nM] | apparent Kd [3] [nM] | apparent Kd [4] [nM]
20 | AAGUCGUGAGGAUAUACAUGGAUAUACAUUUAUGUAGAACUACAUGAGGAUCACCCAUGUAGAAGGCACGAAUA | – | – | 56.2 | 147
21 | UGUCGGAGCAGAGGAUAUUACAUGAGGAUCACCCAUGUAAUAAGAUCAAGCUGGAAACAGCAAUGUAAGAAGGCUGCUCCGACA | – | – | 16.9 | 43.3
22 | GGGUACAUCGGAGGAUAUCAAGUAAAUACAUGAGGAUCACCCAUGUCGAUGGAGACAUCGGAGAUUGAGAAGGCCGAUGUACCG | 6 | 5.42 | – | –
23 | UUGGCGCGAUCCUUGGUCUCACAUGAGGAUCACCCAUGUAGAGAGGAUAUGCAUAGGGCCCAAUGGCAGAAGGCUCUACAUGAG | – | – | 67.1 | 71.2
24 | CGUAGGAUCCAGAAGGCAUGUACAUGAGGAUCACCCAUGUCAAUAGACAUGAGGAUAUGGAUCCUACGAAAAGUGCGAAAGCAC | 10.5 | 4.49 | – | –
25 | GCCAUCGCAUGAGGAUAUGGCACCGUUUCGGUGCCAGAAGGCAUGUCUCUUGACAUGAGGAUCACCCAUGUAGUUAAGAUGGCA | 779 | 52 | – | –
26 | GCGUACAUAUCAGGAUAUCAUUGUAUUGUUUUACUCAGUGUAUACAUGAGGAUCACCCAUGUUCUUGAGAAGGGAUUACUACGC | – | – | 15.1 | 14.1
27 | AGUAUACAUGAGGAUCACCCAUGUCAGUAACUGACAGGAUAUGCGUUGCAUCACUGUAAUGCAGAAGGGUCUUGUA | 507 | 115 | – | –
28 | CAGUACUGAGGAUAUACAUGAGGAUCACCCAUGUGUUCCAGCUAGGAAACUAGCAAUUGUAGAAGGCAGUACUG | – | – | 59.2 | 428
29 | AAUCCACAUGAGGAUCACCCAUGUCAGGAUAUGGUGACGCGGGUUUCGGUGCGUGUUGCCAGAAGGGACGGCUG | – | – | 27 | 46.7
30 | CCGUCAAUCGAGAAGGGCCUAUGUGCUACACCGGCAGGAUAUCGACAUGAGGAUCACCCAUGUUGGCGAUCCUUUUUGGCGGAC | – | – | 135 | 36.5
31 | CGCGAAAACAUAGGAUAUUGUUACAUGAGGAUCACCCAUGUCAACCAUGUAGCUCGAAUUGUUGUCAAGAAGGAUGAGGUCGCG | 18.4 | 22 | – | –
32 | GUCGUGUUAGGAUAUGGCAACGGCUACGAAAGUAGUUGUUGUUAGAAGGAACAUGAGGAUCACCCAUGUAUGAC | – | – | 38 | 101
33 | UUGUACAUAGGAUAUAGUUGUUUCUACAUGAGGAUCACCCAUGUUAUUCCUCUCUCCCUUCUAGAAGGAUGUUUUU | – | – | 40.9 | 38
34 | AACAGCACAGGAUAUACAUGAGGAUCACCCAUGUGAGAAUUAAGUAGAUUGCCACAGAGUAGAAGGGUGCUGGA | – | – | 53.7 | 104
35 | AAAAGCUCAGGAUAUACGGUCUGUUGUUGAGAAAUAAAAAAACAUGAGGAUCACCCAUGUAGAAGGGAGCGAAA | – | – | 79.5 | 160
36 | AGUGGUGGAGGAUAUACAUGAGGAUCACCCAUGUAAAUCACACAUGUGGUCAAAGCAUGUAGAAGGCCACUACA | – | – | 99.6 | 109
37 | UGUGUGUGGGCAGGAUAUGCGUGAAGAUGUAUGAUGUAGUGUGAUGUAACAUGAGGAUCACCCAUGUAGAAGGGCCGGUGUGUG | – | – | 124 | 129
38 | CGUGCAUAUGUAGGAUAUGGUUAUCUAUGUCUAGUUACUAGACAUAGAUAACCAGAAGGACAUGAGGAUCACCCAUGUAGCACG | – | – | 9.7 | 17.4

Row | Sequence | apparent Kd [1] [nM] | apparent Kd [2] [nM] | apparent Kd [3] [nM] | apparent Kd [4] [nM]
39 | CCUUUACAUGAGGAUCACCCAUGUCAGGAUAUCCUGUGGUGUUGUCUCGGGCGACACAUGAGCCAGGAGAAGGGACGAAGGGAA | – | – | 49 | 76.3
40 | CCUAGAGAAGGAUAUACAUGAGGAUCACCCAUGUUCCGGCGCACAAUUAUGCGCCAAUGUAGAAGGUCUGGGCA | – | – | 23.6 | 26.6
41 | GGUCACGUAGGAUAUACCUGGGCCUCUGAAUUCGGCAAUUUACAUGAGGAUCACCCAUGUAGAAGGACGAUGGC | – | – | 120 | 97.6
42 | GGGCAAAAGUAGAAGGGAUAUACGAAAAGUAUAUCAGGAUAUACAUGAGGAUCACCCAUGUUCUAAAAGUGAUAAUCCUCCCUA | – | – | 70 | 346
43 | UUAGGAUCAGGAUAUGAUGUUUUAAACAUGAGGAUCACCCAUGUAGAUCCUGAUUCAACAUCAGAAGGGAUAAUUU | – | – | – | 21.5
44 | GCAGCUUAUGCAGGAUAUCAGCACGUGUAGUGCUGAGAAGGGCACAUGAGGAUCACCCAUGUGAUCAAUUAAUAUAAAUGCUGC | – | – | 12.8 | 48.5
45 | GGAAGACAAAGUCUUCCAUUACGAACAUGAGGAUCACCCAUGUAGGAUAUGCUUCUCAAAGAGAAGCAGAAGGACAUGUGUCUU | – | – | 26.6 | 134
46 | GGGCUGUCAGGAUAUACAUGAGGAUCACCCAUGUCGAGCUGUGAUAGGGCAAGAGUAGGUAGAAGGGACGAGAG | – | – | 34.7 | 36.1
47 | UUACUCAUGUAAGGAUAUGCAGUCGUUUCGGCUGCAGAAGGUACUAUAAUACAUGAGGAUCACCCAUGUCUUUUUAAUUUUUAC | 112 | 41 | – | –
48 | CAGUAGAUCCGAGGAUAUACAAUCCGGAAACGGUACAUGAGGAUCACCCAUGUAGAAGGCGGAUCUACAGGUACUAAAGUACCC | – | – | 5.99 | 7.8
49 | AAAAAGGCAGGAUAUACAAAAAAGAGAAGAGAGGAGGAGGGACAUGAGGAUCACCCAUGUAGAAGGGCCAAAAA | – | – | 31.5 | 37.4
50 | UUAUGUUUUGUAGGAUAUCAUUAGUUAUGUAUUAUAAUUGAAAUUUUGUUAUGAGAAGGACAUUUACAUGAGGAUCACCCAUGU | – | – | 13.9 | 9.9
51 | GAUUAACAUGAGGAUCACCCAUGUGAGGAUAUGGAAUGGCUCACUUUUCGAUUCCCGUCUAGAAGGCACAUCUU | – | – | 54.6 | 53.3
52 | GCACUGGAUGUAGGAUAUCAGGACGAUAAGUCCUGAGAAGGACAUGAGGAUCACCCAUGUAAAAACUUCCCAGUGCAUAAUAUA | – | – | 15.4 | 18
53 | CUUUAUCACUAUACAUGAGGAUCACCCAUGUUAUCAUCAUGAGAGGAUAUCGUAUUUGGAUUUUUCGAGAAGGCUCUAUUGUAU | 152 | 53.9 | – | –
54 | AGGCGAGUAGGAUAUGCGUAUUUACGGGAAAGCUGGAUGAUACAUGAGGAUCACCCAUGUAGAAGGGCUCUGAA | – | – | 19.2 | 15.3
55 | AAGAAGGACGCAGGAUAUCCAGGACCUCCCGCAGGAGAAGGGCGAAACAUGAGGAUCACCCAUACAUGAGGAUCACCCAUGUAA | – | – | 33 | 36.3
56 | GUCGGAAACGACAAACGUAGCAUACGAGAAGGCUGAUCCACGACAUGAGGAUCACCCAUGUAGUUAGAGGAUAUUGGAUGCUAC | 54.7 | 11.3 | – | –
